# High-throughput results as filed in PubChem BioAssay.
# Compounds with a hit are over-represented: about 1.7% of the library has one in this group of screens.
# Scp1 inh: Scp-1 (human) phosphatase inhibition; Q9GZU7; Recombinant Scp1, phosphopeptide, malachite green phosphate absorbance; inhibition, % at 20 µM; actives 0.88% (n = 340,000);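 active = inhibition above about 50% at 20 µM, limit read from the data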;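 note: plate controls were DMSO wells with enzyme for no effect and wells lacking enzyme for full effect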
# Target sequence (Q9GZU7 76-261 limits assumed): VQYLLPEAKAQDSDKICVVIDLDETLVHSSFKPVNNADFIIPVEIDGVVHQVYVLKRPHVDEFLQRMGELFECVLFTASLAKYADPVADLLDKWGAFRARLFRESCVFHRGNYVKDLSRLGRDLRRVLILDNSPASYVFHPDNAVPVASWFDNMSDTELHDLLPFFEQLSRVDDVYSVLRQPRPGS
#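 Times: enzyme reaction 45 min at room temperature, colour 5 min, stabilisation 30 min. Material: SCP-1 catalytic fragment, aa 76-261. Medium: Acidic Tris acetate buffer with magnesium and detergent. Signal: colorimetric free-phosphate detection, absorbance 630 nm. Read-out basis: % inhibition of SCP-1 phosphate liberation. Reagent: Phosphorylated 17-residue peptide substrate.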
# STEP block: blocks human striatal-enriched tyrosine phosphatase; P54829; actives 0.25% (n = 360,000); recombinant STEP, OMFP fluorogenic substrate, fluorescence; inhibition, % at 20 µM;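 active = inhibition at 20 µM, scaled per plate between control wells, above about 37%, limit read from the data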;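 note: 0% = DMSO with enzyme and substrate and 100% = substrate only without enzyme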
#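 Material: STEP (striatal-enriched tyrosine phosphatase) enzyme, cell-free | Medium: 50 mM Bis-Tris pH 6.0 with 2.5 mM DTT and 0.005% Tween 20 | Read-out: Percent inhibition scaled to no-enzyme and uninhibited-enzyme controls, plate-pattern corrected | Signal: Fluorescence read at 480 nm ex / 540 nm em | Times: 20 min reaction, room temperature, in the dark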
# SUMO1-SIM PPI: modulators of human SUMO1-mediated protein-protein interactions; P63165; SUMO1 binding to a labelled peptide, TR-FRET, 1 h; inhibition, % at 20 µM; actives 0.33% (n = 360,000); in the data active = inhibition above about 37%
# Target sequence (P63165 whole entry, looked up): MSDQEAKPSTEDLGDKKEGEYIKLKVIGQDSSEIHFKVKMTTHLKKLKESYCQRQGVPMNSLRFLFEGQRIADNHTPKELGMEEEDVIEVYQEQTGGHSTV
# LMPTP block: LMPTP (human) inhibition | recombinant LMPTP-A, OMFP fluorogenic substrate, fluorescence intensity | inhibition, % at 20 µM | actives 0.22% (n = 360,000) | AID 651560;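 active = compounds that cut the enzyme signal by at least half of the control window in the single-dose screen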;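 note: plate controls were DMSO wells with enzyme plus substrate for no effect and substrate without enzyme for full effect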
# Target sequence (P24666 whole entry, looked up): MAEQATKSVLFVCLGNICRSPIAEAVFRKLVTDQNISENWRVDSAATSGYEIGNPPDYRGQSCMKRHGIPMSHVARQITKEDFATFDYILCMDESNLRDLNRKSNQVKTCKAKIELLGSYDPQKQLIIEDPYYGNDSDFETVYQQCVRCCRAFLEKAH
#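 test system = LMPTP-A | amount = 0.625 nM LMPTP-A final | reagent = fluorogenic phosphatase substrate OMFP at 400 µM final | incubation = 50 min at room temperature | benchmarks = no-enzyme low control, uninhibited high control | medium = Bis-Tris pH 6.0, DTT, detergent | signal = fluorescence intensity of OMFP turnover product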
# DNMT1 inh: inhibitors of human DNMT1; inhibition (reported as % activation of signal), % at 10 µM; actives 0.83% (n = 360,000); AID 588458; P26358; DNMT1 molecular beacon, Hinp1I cleavage, fluorescence; in the data active = inhibition above about 50%
# * hit, by the source's call; . = no result shown.
SMILES,Scp1 inh,STEP block,SUMO1-SIM PPI,LMPTP block,DNMT1 inh
N#C/C(=C/c1ccc(-c2cc([N+](=O)[O-])ccc2Cl)o1)C(N)=O,45,8,39*,34,39
CCC1CCCCN1CCCNC(=O)COc1cc(=O)n(C)c2ccccc12 (centres undefined),-9,-3,44*,-1,-1
CC(=O)Nc1ccc(S(=O)(=O)N2CCN(c3nc(NC4CCCC4)c4ccccc4n3)CC2)cc1,7,3,-1,63*,-10
COc1ccc(NC(=O)C(=O)N/N=C\c2ccc(CNC(=O)C(=O)Nc3ccc(C)c(C)c3)o2)c(OC)c1,68*,.,.,.,.
O=c1oc2ccccc2c(N2CCCC2)c1[N+](=O)[O-],-1,0,0,0,5
CN(C)S(=O)(=O)N1C(=O)c2ccccc2C1=O,-8,-1,6,-1,9
Cc1cc(C(C)(C)C)ccc1OCC(=O)N/N=C\c1c(C)n(C)n(-c2ccccc2)c1=O,-4,-1,4,0,-2
COc1ccc(NC2CCCN(C(=O)c3cn(C)c4ccccc34)C2)cc1 (centres undefined),-7,-2,5,-1,1
O=C1NC(=S)S/C1=C\c1ccc(SCc2ccco2)o1,77*,50*,83*,76*,103*
CCN(CCn1cccn1)C(=O)CCc1nnc(CCCc2ccccc2)o1,-8,-3,5,-1,-2
CCOC(=O)C1=C(COc2ccccc2)NC(=O)NC1c1ccc(Br)cc1 (centres undefined),39,-1,47*,2,4
Cc1[nH]ccc2cc3nc4ccccc4c3cc12,.,0,-34,86*,48
Clc1ccc(-c2cnc3n2CCCCC3)cc1,3,0,43*,0,1
O=C(Nc1c2ccccc2nc2ccccc12)C(Cl)(Cl)Cl,3,3,-9,11,51*
COc1cc(NC(=O)C2CCC(CNc3c(N4CCCCC4)c(=O)c3=O)CC2)cc(OC)c1 (centres undefined),-3,-2,7,1,52*
Cc1coc2cc3oc(=O)c(CC(=O)N[C@@H](CC(C)C)C(=O)O)c(C)c3cc12,-9,0,5,0,18
O=S(=O)(c1ccc(F)cc1)c1nc(-c2ccco2)oc1NCCCn1ccnc1,.,2,-1,0,0
O=C(NCc1ccco1)c1ccc(S(=O)(=O)N2CCOCC2)cc1,33,12,7,5,76*
Cc1ccc(C)c(NC(=O)CSc2n[nH]c(-c3ccccn3)n2)c1,-1,1,-2,0,2
Cc1cc(=O)oc2cc(OCC(=O)c3ccc4c(c3)NC(=O)CO4)ccc12,3,2,42*,39,16
O=C1c2cccc3cccc(c23)C(=O)C1(O)O,-10,6,-26,57*,3
CC(/C=C/c1ccco1)=N/NC(=O)c1ccc(C)nc1,-5,-1,-10,-2,3
COc1ccc(NC(=O)c2cccc(Oc3ccc([N+](=O)[O-])cc3Cl)c2)cc1,-20,0,-7,5,-6
COC(=O)C(C)N1C(=O)S/C(=C\c2ccc(-c3ccc(C(=O)O)cc3C)o2)C1=O (centres undefined),64*,8,-3,2,19
CCOc1ccc(C2C(C(=O)c3ccco3)=C(O)C(=O)N2CCCn2ccnc2)cc1OC (centres undefined),-3,-2,47*,-2,1
SMILES,Scp1 inh,STEP block,SUMO1-SIM PPI,LMPTP block,DNMT1 inh
COc1cccc(C(=O)Nc2cccc(-c3nnc(-c4ccco4)o3)c2)c1,-17,0,7,3,-4
CC1(C)CC(N2CCN(Cc3ccccc3)CC2)=CC(=[N+]2CCCCC2)C1,106*,1,1,2,1
CNc1ccc(Br)cc(C(=O)/C=C/c2ccc(Cl)cc2Cl)c1=O,0,5,19,33,67*
Cc1cc(C(C)(C)C)cc(C)c1Cn1c2[n+](c3ccc(C(F)(F)F)cc31)CCCCC2,66*,0,-19,0,16
CCCCN1C(=O)C(=O)NC[C@@H]1CC1CCCCC1,.,.,45*,7,.
NNC(=O)c1cc(-c2cccs2)nc2ccccc12,-6,0,-15,3,-6
Cc1ccc(-n2nc3c(N4CCC(C(=O)NCc5ccc(C)o5)CC4)nnc(C)c3c2C)cc1,3,0,33,65*,-7
COc1ccc2c(c1OC)C(=O)OC2C1c2c(cc3c(c2OC)OCO3)CCN1C (centres undefined),-1,-1,-3,-1,0
COc1ccc(/C=N/NC(=O)c2ccccc2O)cc1Cn1cc([N+](=O)[O-])cn1,-7,-3,-13,2,1
CCN(CC)c1ccc(C(=C2C=CC(=[N+](CC)CC)C=C2)c2ccc(N(CC)CC)cc2)cc1,-2,25,-58,81*,14
CC(C)(C)OC(=O)N(Cc1ccccc1)Cc1ccc(OCc2cccc(NC(=O)C3CC3)c2)cc1,-4,-1,0,3,1
CC(=C\c1ccccc1)/C=C1/SC(=S)N(CCCC(=O)O)C1=O,-12,1,3,4,7
O=C(COc1ccc(/C=N/NC(=O)c2cc3ccccc3o2)cc1Cl)Nc1ccccc1,80*,54*,-2,32,71*
COc1cc(NC(C)CCCNC(C)C)c2ncccc2c1OC (centres undefined),-3,-2,-6,-1,-5
C=C1c2cccc(O)c2C(O)=C2C(=O)[C@]3(O)C(O)=C(C(N)=O)C(=O)[C@@H](N(C)C)[C@@H]3[C@@H](O)[C@H]12,39,25,72*,88*,90*
Cc1ccsc1-c1nc(C(N)=O)c2[nH]c(=O)n(-c3ccc(Cl)cc3)c2n1,7,1,16,11,55*
Cc1ccccc1CC(=O)Nc1ccon1,0,-1,-1,-1,2
Cc1cccc(Nc2nc3c(S(=O)(=O)c4ccccc4)nnn3c3ccccc23)c1,-8,0,0,0,42
Cc1ccc(CNc2ccc(O)cc2)cc1,-7,8,68*,18,-6
O=C(Nc1ccc2nc(-c3ccco3)c(-c3ccco3)nc2c1)NC1CC1,92*,54*,76*,70*,93*
O=C(O)CCC(=O)Nc1cc(C(F)(F)F)cc(C(F)(F)F)c1,-5,1,44*,1,2
O=[N+]([O-])c1cc([N+](=O)[O-])c2oc(-c3ccccc3)c(Br)c2c1O,-12,16,43*,9,-6
CCOc1ccc(/C=N/NC(=O)c2nnn(-c3nonc3N)c2COc2ccc(F)cc2)cc1,-4,-1,-1,43,11
CCNC(=O)C/C(C)=N/NC(=O)C(=O)Nc1ccc(CC)cc1,-5,4,3,-1,-2
N=C1CCC(=N)c2c1c(O)c1ccccc1c2O,42,6,44*,31,76*
